Most compounds without a hit are left out; they make up all but 0.6% or so of the library.
TNAP inh hi DEA: TNAP (human) inhibition, high acceptor. P05186. purified TNAP, CDP-star luminescence, 1 M DEA. inhibition, % at 20 µM. actives 0.03% (n = 200,000). AID 1135;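 active = over 50% inhibition of tissue-nonspecific alkaline phosphatase at 20 µM in the single-dose screen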;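 also: plate controls were DMSO wells for no effect and EDTA-quenched wells as full inhibition for full effect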
Target sequence (P05186 whole entry, looked up): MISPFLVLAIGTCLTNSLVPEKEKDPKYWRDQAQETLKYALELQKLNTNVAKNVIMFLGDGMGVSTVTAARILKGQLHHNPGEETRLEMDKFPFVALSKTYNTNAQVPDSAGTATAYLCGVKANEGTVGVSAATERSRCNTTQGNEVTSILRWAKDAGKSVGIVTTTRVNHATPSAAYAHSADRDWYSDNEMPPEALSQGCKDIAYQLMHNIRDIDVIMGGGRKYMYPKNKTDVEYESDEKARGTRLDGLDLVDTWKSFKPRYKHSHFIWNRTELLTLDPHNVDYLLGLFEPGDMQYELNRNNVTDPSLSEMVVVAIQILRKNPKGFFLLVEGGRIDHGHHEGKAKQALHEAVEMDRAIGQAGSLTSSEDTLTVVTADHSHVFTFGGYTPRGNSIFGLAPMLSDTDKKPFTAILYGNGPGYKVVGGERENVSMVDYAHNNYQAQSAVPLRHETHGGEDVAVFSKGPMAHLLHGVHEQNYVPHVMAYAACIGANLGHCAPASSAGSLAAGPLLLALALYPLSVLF
TNAP inh no acc: inhibitors of human TNAP without phosphate acceptor. P05186. inhibition, % at 20 µM. purified TNAP, CDP-star luminescence, 30 min. actives 0.26% (n = 200,000);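 active = tissue-nonspecific alkaline phosphatase inhibition above about 50% at 20 µM in the single-dose screen, limit read from the data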;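 also: 0% = DMSO negative control and 100% = EDTA positive control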
PMI activator: increases human mannose-6-phosphate isomerase activity. activation factor at 20 µM. P34949. purified human PMI, coupled resazurin fluorescence, 20 min; stronger effect = higher value; 1 = vehicle control, 0 substrate-free wells. AID 1214. actives 0.005% (n = 190,000);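 active = activation factor of 2 or more at 20 µM, relative to plate controls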
TNAP act hiacc: increases human TNAP activity under high phosphate acceptor concentration. purified TNAP, CDP-star luminescence, 1 M DEA, 30 min; stronger effect = higher value; 0 = EDTA background, 1 = DMSO-only activity. 200,000 tested, under 10 active. activation factor at 20 µM;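 active = activation factor at least 2 at 20 µM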
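Test system – human TNAP · Doses – 20 µM single point · Incubation – 30 min, room temperature · Signal – luminescent substrate turnover signal · Read-out basis – activation factor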
PMI act hi M6P: increases human PMI activity with near-saturating mannose 6-phosphate | P34949 | coupled PMI enzyme assay, resazurin fluorescence, 20 min; stronger effect = higher value; 1 = untreated enzyme, 0 = substrate-free blank | actives 0.34% (n = 190,000) | activation factor at 20 µM;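 active = activation factor of 2 or more at 20 µM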
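Material: human phosphomannose isomerase with PGI, G6PDH, diaphorase coupling enzymes. Quantity: 15 ng/mL PMI. Medium: HEPES pH 7.4 buffer with MgCl2 and Tween-20. Reagent: Near-saturating mannose-6-phosphate, 1.0 mM. Compound: 20 µM single dose. Times: enzyme reaction with compound 20 min at room temperature. Detection: resorufin fluorescence at Ex 544/Em 590 nm.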
An asterisk follows results filed as active.

Screening O=C(CCc1nc2ccccc2c(=O)[nH]1)OCCOc1ccc(Cl)cc1 returned TNAP inh hi DEA 0, TNAP inh no acc -2, PMI activator 0.9, TNAP act hiacc 1 and PMI act hi M6P 0.9.
Screening COc1cc(/C(C)=N/Nc2ccc(C(=O)O)cc2)cc(OC)c1OC returned TNAP inh hi DEA -4, TNAP inh no acc -8, PMI activator 1.6, TNAP act hiacc 1 and PMI act hi M6P 2.1*.
Screening CCOC(=O)COn1c(-c2cccc(Cl)c2)nc2ccc([N+](=O)[O-])cc21 returned TNAP inh hi DEA -1, TNAP inh no acc -7, PMI activator 1.4, TNAP act hiacc 1 and PMI act hi M6P 2.1*.
`O=c1[nH]c(-c2ccccc2)cs1` gave TNAP inh hi DEA -2, TNAP inh no acc -4, PMI activator 1, TNAP act hiacc 1 and PMI act hi M6P 1.1.
`COc1ccc(-c2cn3c(C)c(C(=O)Nc4cccc(C)n4)sc3n2)cc1` gave TNAP inh hi DEA -2, TNAP inh no acc -2, PMI activator 1.7, TNAP act hiacc 1 and PMI act hi M6P 2*.
`NS(=O)(=O)c1cccc(NC(=O)COC(=O)C2CCCCC2)c1` gave TNAP inh hi DEA 4, TNAP inh no acc 9, PMI activator 1.1, TNAP act hiacc 1 and PMI act hi M6P 1.1.
Screening C=CCNC(=O)/C(C#N)=C/c1ccc(SC)cc1 returned TNAP inh hi DEA -2, TNAP inh no acc -13, PMI activator 1, TNAP act hiacc 1 and PMI act hi M6P 1.
`O=S(=O)(Nc1ccc(N=Nc2ccc(O)c3ccccc23)cc1)c1ccccc1` gave TNAP inh hi DEA 49, TNAP inh no acc 53*, PMI activator 0.9, TNAP act hiacc 0.5 and PMI act hi M6P 0.8.
`CC(=O)c1c(N2CCN(Cc3ccccc3)CC2)nc(=S)n(-c2ccccc2)c1C` gave TNAP inh hi DEA -2, TNAP inh no acc -10, PMI activator 1.6, TNAP act hiacc 1 and PMI act hi M6P 2.1*.
COc1ccc(-c2nn(-c3ccccc3C)cc2CNCc2cccnc2)cc1F was read as TNAP inh hi DEA 4, TNAP inh no acc 3, PMI activator 0.9, TNAP act hiacc 1 and PMI act hi M6P 1.
`O=C1CN(C(=O)COc2ccc(Br)cc2Br)c2ccccc2N1` gave TNAP inh hi DEA -6, TNAP inh no acc -13, PMI activator 0.9, TNAP act hiacc 1.1 and PMI act hi M6P 0.8.
`COc1ccccc1N/N=C/c1ccc2c(c1)OCO2` gave TNAP inh hi DEA -1, TNAP inh no acc -6, PMI activator 1.5, TNAP act hiacc 1 and PMI act hi M6P 2.3*.
Screening S=c1[nH]c(-c2ccccc2)cs1 returned TNAP inh hi DEA -4, TNAP inh no acc -11, PMI activator 1.6, TNAP act hiacc 1 and PMI act hi M6P 2.1*.
COC(=O)c1cc(-c2ccccc2)n[nH]1 was read as TNAP inh hi DEA 2, TNAP inh no acc 92*, PMI activator 0.9, TNAP act hiacc 1 and PMI act hi M6P 0.9.
For COC(=O)c1cc(-c2ccc(Cl)cc2)n[nH]1 the results were TNAP inh hi DEA -6, TNAP inh no acc 87*, PMI activator 1, TNAP act hiacc 1.1 and PMI act hi M6P 0.8.
`COC(=O)c1cc(-c2ccc(Cl)cc2Cl)n[nH]1` gave TNAP inh hi DEA 2, TNAP inh no acc 81*, PMI activator 0.9, TNAP act hiacc 1 and PMI act hi M6P 0.9.
For CCOc1ccc(C2NC(=O)c3sc(=S)n(-c4ccccc4)c3N2)cc1 (configuration not stated) the results were TNAP inh hi DEA 3, TNAP inh no acc 4, PMI activator 1.7, TNAP act hiacc 1 and PMI act hi M6P 2.3*.
CCc1ccc2nc(N3C(=O)C(O)=C(C(=O)c4ccco4)C3c3cccs3)sc2c1 (configuration not stated) was read as TNAP inh hi DEA -1, TNAP inh no acc 0, PMI activator 1.2, TNAP act hiacc 1 and PMI act hi M6P 1.2.
Screening CCOC(=O)C1=C(C)NC(=O)C1CC(=O)Nc1ccccc1 (configuration not stated) returned TNAP inh hi DEA -45, TNAP inh no acc -25, PMI activator 2.1*, TNAP act hiacc 1.5 and PMI act hi M6P 3*.
O=c1sc(/C=N/Nc2ccccc2)c(Cl)n1Cc1ccccc1 was read as TNAP inh hi DEA 0, TNAP inh no acc -2, PMI activator 1.4, TNAP act hiacc 1 and PMI act hi M6P 2.1*.
Screening COc1cc(OC)c(OC)cc1/C=N/NC(=O)c1cc(-c2cccn2C)n[nH]1 returned TNAP inh hi DEA 10, TNAP inh no acc 85*, PMI activator 0.9, TNAP act hiacc 0.9 and PMI act hi M6P 0.9.
O=C(COc1ccc(Br)cc1)N1CCC(c2ccccc2)C1 (configuration not stated) was read as TNAP inh hi DEA -7, TNAP inh no acc -10, PMI activator 0.9, TNAP act hiacc 1.1 and PMI act hi M6P 1.
Screening COC(=O)c1cc(C(=O)OC)[nH]n1 returned TNAP inh hi DEA 9, TNAP inh no acc 23, PMI activator 1.2, TNAP act hiacc 0.9 and PMI act hi M6P 1.1.
CC(C)N=c1scc(-c2ccco2)n1/N=C/c1ccc(O)c(O)c1 was read as TNAP inh hi DEA 21, TNAP inh no acc 74*, PMI activator 0.4, TNAP act hiacc 0.8 and PMI act hi M6P 0.8.
Cc1cc(N2C(=O)C=CC2=O)c([N+](=O)[O-])cc1C was read as TNAP inh hi DEA -5, TNAP inh no acc -9, PMI activator 1.2, TNAP act hiacc 1 and PMI act hi M6P 1.6.
For Cc1nonc1C(=O)N/N=C/c1cccc(O)c1 the results were TNAP inh hi DEA 2, TNAP inh no acc -7, PMI activator 0.8, TNAP act hiacc 1 and PMI act hi M6P 1.
For CC(C)(C)NC(=O)COc1ccc(-c2ccccc2)cc1 the results were TNAP inh hi DEA -2, TNAP inh no acc -13, PMI activator 1, TNAP act hiacc 1 and PMI act hi M6P 1.
`NC(=O)C1CCN(C2CC(=O)NC2=O)CC1` (configuration not stated) gave TNAP inh hi DEA -4, TNAP inh no acc -9, PMI activator 1.1, TNAP act hiacc 1 and PMI act hi M6P 1.
For COc1cc(/C=C/C(=O)CC(=O)/C=C/c2ccc(O)c(OC)c2)ccc1O the results were TNAP inh hi DEA 53*, TNAP inh no acc 44, PMI activator 0.9, TNAP act hiacc 0.5 and PMI act hi M6P 0.8.
For O=C(NCc1ccc(F)cc1)c1c2c(nc3ccccc13)CCC2 the results were TNAP inh hi DEA -4, TNAP inh no acc 3, PMI activator 1, TNAP act hiacc 1 and PMI act hi M6P 0.9.
For C=CCn1c(SCc2ccc(C(=O)NCCO)cc2)nc2sc(C)c(C)c2c1=O the results were TNAP inh hi DEA -1, TNAP inh no acc 1, PMI activator 1, TNAP act hiacc 1 and PMI act hi M6P 1.

Screens (PubChem BioAssay)
